Among the data in ChEMBL document CHEMBL3352778, “HDX reveals unique fragment ligands for the vitamin D receptor” (Bioorg Med Chem Lett, 2014) are Activity and IC50 values, retold here.

The source made the active and inactive calls. The calls are words filed in the database; no cut-off is given here.

The species named for one assay is Homo sapiens. As to the kind of experiment: Agonist activity at human full length Flag-tagged RXR/His-tagged VDR assessed as ability to recruit coactivator DRIP205 up to 500 uM by Alphascreen assay. The method in brief:
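AlphaScreen proximity assay of the RXR–VDR complex run in agonist mode, i.e. without any added VDR agonist. Read-out is the proximity signal produced when coactivator peptide DRIP205 is recruited to the VDR–RXR complex. Fragments were tested at concentrations up to 500 µM.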
(In Alpha technology, singlet oxygen from a donor bead excites a nearby acceptor bead.)

Assay [1] can be described thus: Antagonist activity at human full length Flag-tagged RXR/His-tagged VDR by Alphascreen assay. The method in brief:
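Antagonist-mode AlphaScreen assay: a non-secosteroidal VDR agonist was added to form the VDR/RXR/DRIP205 complex. Fragments were then added at 10 doses spanning 0.025–500 µM. Dissociation of the complex was quantified as loss of proximity signal on a multilabel reader, and dose–response curves were fitted.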

The IC50 is the midpoint of a concentration-inhibition curve. A higher IC50 goes with a need for much substance. On to `O=C1CC=C(c2ccccc2)O1`, for which, in the assay filed under Homo sapiens, the outcome was inactive. Besides, the IC50 in assay [1] came out at 440 µM.
In the same order, the values of `Cn1c(=O)c2nc(-c3cccc(O)c3O)nnc2n(C)c1=O` are “inactive” and 0.194 µM.
In the same order, the values of `O=C(O)/C=C(/c1ccccc1)c1cccs1` are “inactive” and 16.7 µM.
For `Oc1cnn(-c2ccccc2)c1Cl`, the result in the assay listed under Homo sapiens was inactive. Inhibition in assay [1] was half-maximal at 43.2 µM (IC50).
On to `CCC1CCCCN1CC(=O)c1cccs1` (stereo unspecified), for which the outcome in the assay listed under Homo sapiens was inactive. Besides, the half-maximal inhibitory concentration (IC50) in assay [1] is 20 µM.
For `O=C1CCCC=C(Cl)N1c1ccccc1`, in that order: “inactive” and 6.98 µM.
In the same order, the values of `Nc1ccc2c(c1)N=C(O)CN2` are “inactive” and 5.37 µM.
In the same order, the values of `CCn1c(O)cc(C)cc1=O` are “inactive” and 1.01 µM.
As for `Oc1coc(-c2ccccc2)c1`, in the assay listed under Homo sapiens, the result was inactive. The compound further had an IC50 in assay [1] of 14.2 µM.
In the same order, the values of `Oc1cc(-c2ccc(Cl)cc2)no1` are “inactive” and 67.1 µM.
Take `OC(c1ccc(-c2cccs2)cc1)(C(F)(F)F)C(F)(F)F`: the outcome in the assay filed under Homo sapiens was inactive. The compound also yielded an IC50 in assay [1] of 1.3 µM.
For `O=C(O)C1CSC=C(c2ccccc2)N1` (stereo unspecified), in that order: “inactive” and 2.77 µM.
In the same order, the values of `Oc1csc2ccccc12` are “inactive” and 6.83 µM.
